Reference: ChEMBL document CHEMBL3779787, “Amorfrutin C Induces Apoptosis and Inhibits Proliferation in Colon Cancer Cells through Targeting Mitochondria” (J Nat Prod, 2016)
Calls of active or inactive are those of the source. The calls are words filed in the database; no cut-off is given here.

Key:
[1] = test system: MCF7; test: Antiproliferative activity against human MCF7 cells assessed as cellular DNA content after 96 hrs by CyQUANT NF fluorescence assay relative to control; format: functional
Outline: (§1)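 Cells seeded at 750 (HT-29), 250 (PC-3) or 900 (T84, MCF7) cells/well, treated next day with concentration series for 72 h (HT-29, PC-3) or 96 h (T84, MCF7). Relative cell number from cellular DNA content by fluorescent DNA-binding dye. Variable-slope fit; efficiency = maximal inhibition (100% − Bottom) vs untreated; IC50 relative to the compound's own maximal efficiency.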

[2] = test system: T84; test: Antiproliferative activity against human T84 cells assessed as cellular DNA content after 96 hrs by CyQUANT NF fluorescence assay relative to control; format: functional; outline: as §1
[3] = Antiproliferative activity against human PC3 cells assessed as cellular DNA content after 72 hrs by CyQUANT NF fluorescence assay; format: functional, cell-based; conditions: PC-3, 72 h; outline: as §1
[4] = Antiproliferative activity against human PC3 cells assessed as cellular DNA content after 72 hrs by CyQUANT NF fluorescence assay relative to control; format: functional, PC-3; outline: as §1
[5] = test system: MCF7; test: Antiproliferative activity against human MCF7 cells assessed as cellular DNA content after 96 hrs by CyQUANT NF fluorescence assay; format: functional, cell-based; conditions: MCF7, 96 h; outline: as §1
[6] = test system: T84; test: Antiproliferative activity against human T84 cells assessed as cellular DNA content after 96 hrs by CyQUANT NF fluorescence assay; format: functional, cell-based; conditions: T84, 96 h; outline: as §1
[7] = test system: HT-29; test: Antiproliferative activity against human HT-29 cells assessed as cellular DNA content after 72 hrs by CyQUANT NF fluorescence assay relative to control; format: functional; outline: as §1
[8] = test system: HT-29; test: Antiproliferative activity against human HT-29 cells assessed as cellular DNA content after 72 hrs by CyQUANT NF fluorescence assay; format: functional, cell-based; conditions: HT-29, 72 h; outline: as §1
[9] = test system: HT-29; test: Increase in extracellular acidification rate in human HT-29 cells measured for 20 to 150 mins by time-resolved fluorescence assay relative to control; format: functional
[10] = test system: HT-29; test: Increase in mitochondrial oxygen consumption in human HT-29 cells measured for 20 to 60 mins by time-resolved fluorescence assay; format: functional, cell-based
Outline: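 Oxygen-sensitive MitoXpress-Xtra probe in phenol red-free DMEM/F-12 on HT-29 seeded 80 000/well the day before; 10 min at 37 °C, compounds added, wells sealed with mineral oil. Time-resolved fluorescence at 37 °C, 90 s intervals for 150 min, background subtracted. Lifetime slope from 20 to 60 min taken relative to untreated cells; means ± SEM, n = 8.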

[11] = test system: HT-29; test: Induction of apoptosis in human HT-29 cells after 24 hrs by annexin V-FLUOS/propidium iodide staining-based flow cytometry; format: functional, cell-based
[12] = test system: HT-29; test: Induction of apoptosis in human HT-29 cells assessed as mitochondrial membrane depolarization after 5 mins by JC-1 dye-based fluorescence assay; format: functional, cell-based
Outline: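 HT-29 (40 000 cells/well) treated with concentration series for 5 min at 37 °C, then JC-1 added for a further 10 min and washed. Red (560/590 nm) to green (485/520 nm) fluorescence ratio taken as ΔΨm; variable-slope fit for IC50; means ± SD, n = 4.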

Row | Structure (SMILES) | Efficacy [1] [%] | Efficacy [2] [%] | IC50 [3] [µM] | Efficacy [4] [%] | IC50 [5] [µM] | IC50 [6] [µM] | Efficacy [7] [%] | IC50 [8] [µM] | fold change (FC) [9] | Activity [10] | Activity [11] | Activity [12]
1 | CCc1c2c(nc3ccc(OC(=O)N4CCC(N5CCCCC5)CC4)cc13)-c1cc3c(c(=O)n1C2)COC(=O)[C@]3(O)CC [IRINOTECAN] | 82 | 82 | 0.8 | 76 | 0.9 | 1.2 | 71 | 1.9 |  |  |  | 
2 | COc1cc([C@@H]2c3cc4c(cc3[C@@H](O[C@@H]3O[C@@H]5CO[C@@H](C)O[C@H]5[C@H](O)[C@H]3O)[C@H]3COC(=O)[C@H]23)OCO4)cc(OC)c1O [ETOPOSIDE] | 78 | 90 | 1.1 | 84 | 0.8 | 3 | 97 | 2.2 |  |  |  | 
3 | COc1cc(CCc2ccccc2)c(C(=O)O)c(O)c1C/C=C(\C)CCC=C(C)C | 94 | 99 | 32 | 95 | 33 | 13 | 98 | 20 |  |  |  | 
4 | N#CC(C#N)=NNc1cccc(Cl)c1 [CARBONYL CYANIDE M-CHLOROPHENYLHYDRAZONE] |  |  |  |  |  |  |  |  | 3 | Active |  | 
5 | COC(=O)c1c(O)c(CC=C(C)C)c(OC)c(CC=C(C)C)c1CCc1ccccc1 |  |  |  |  |  |  |  |  |  |  | Active | Active
6 | CCCCCCC1C(=O)O[C@H](C)[C@H](NC(=O)c2cccc(NC=O)c2O)C(=O)O[C@@H](C)[C@@H]1OC(=O)CC(C)C (stereo not given in full) |  |  |  |  |  |  |  |  | 7 | Active |  | 
7 | O=c1[nH]cc(F)c(=O)[nH]1 [FLUOROURACIL] | 80 | 76 | 4.9 | 80 | 0.9 | 6.2 | 68 | 5.3 |  |  |  | 
8 | COc1c(CC=C(C)C)c(CCc2ccccc2)c(C(=O)O)c(OC)c1CC=C(C)C |  |  |  |  |  |  |  |  |  |  | Active | Active
